Screening data (PubChem BioAssay)
PPC-1+TRAIL kill – compounds killing PPC-1 cancer cells with TRAIL present, primary screen, TRAIL potentiator project, ATPLite luminescence, uHTS; PPC-1 cells + TRAIL, ATPLite viability luminescence; cell killing (% activity), % at 4 µM or 5 µM; 0.41% of 220,000 active;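 active = cell killing above 50% in the first pass at 4 µM, then a duplicate retest at 5 µM averaging 50% or more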;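 also: plate controls were cells with TRAIL plus DMSO for no effect and medium-only wells lacking cells for full effect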
NF-kB expr up – activators of NF-kB expression in neurons, primary screen, cell-based, HTS. human neuronal cells, NF-kB reporter expression; hits give high values. fold change at 12.5 µM. 1.6% of 190,000 active. AID 1239, 2008; in the data active = fold change above about 3.3
TRAIL sens C8 – viability loss with TRAIL in NB7+C8 cells, primary screen, TRAIL sensitizer project, cell-based, ATPlite luminescence. inhibition (viability loss, TRAIL sensitization), % at 10 µM. 1% of 360,000 active;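 active = compounds causing at least 50% loss of cell viability in the single-dose screen, relative to plate controls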
APP 5'UTR act – activators of APP 5'UTR luciferase reporter, primary screen, SH-SY5Y cells; SH-SY5Y APP 5'UTR luciferase reporter, luminescence; zero percent = DMSO vehicle wells; activation, % at 2 µM; 1% of 190,000 active;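 active = activation above a set limit, based on mean plus 3 SD of controls, cut at about 140% in these data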
FLuc stim CS – FLuc activators, initial screening, artefact control for FLuc-dependent activation tests, biochemical, ATPlite luminescence; Luciferin 4-monooxygenase (Photinus pyralis), P08659; ATPlite luciferase biochemical, 10 min; 0 = ATP-free wells, 1 = DMSO control; activation factor at 10 µM; 200,000 tested, under 10 active;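 active = luciferase activation factor, scaled between plate controls, of at least 2 with compound at 10 µM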
Target sequence (P08659 whole entry, looked up): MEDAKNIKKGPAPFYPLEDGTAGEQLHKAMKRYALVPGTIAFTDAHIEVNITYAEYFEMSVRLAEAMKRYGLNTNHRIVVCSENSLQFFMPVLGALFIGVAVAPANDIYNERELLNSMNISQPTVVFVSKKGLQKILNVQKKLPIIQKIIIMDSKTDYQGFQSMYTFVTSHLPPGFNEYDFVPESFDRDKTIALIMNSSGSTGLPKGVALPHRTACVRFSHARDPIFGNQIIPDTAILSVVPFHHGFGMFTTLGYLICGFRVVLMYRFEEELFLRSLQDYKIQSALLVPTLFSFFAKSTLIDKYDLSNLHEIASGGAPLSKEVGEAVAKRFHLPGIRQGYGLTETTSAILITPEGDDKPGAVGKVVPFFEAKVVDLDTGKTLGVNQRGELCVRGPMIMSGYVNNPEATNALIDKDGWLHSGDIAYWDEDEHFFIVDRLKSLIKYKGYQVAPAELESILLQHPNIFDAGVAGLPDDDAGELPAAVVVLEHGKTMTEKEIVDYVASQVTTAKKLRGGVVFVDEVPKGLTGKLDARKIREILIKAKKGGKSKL
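Assay system – cell-free luciferase reagent · Medium – PBS-based ATP solution · Dosing – test compounds dosed from 2 mM stocks in 100% DMSO · Timing – 10 min, room temperature · Technique – light output (luminescence) · Measure – luminescence gain marking luciferase activators · Controls – No-ATP low control, compound-free enzyme-plus-ATP high control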
FLuc inhib CS – firefly luciferase enzyme inhibitors, primary screen, artefact control for luciferase-based inhibitor screens, biochemical, luminescence, ATPLite; Luciferin 4-monooxygenase (Photinus pyralis), P08659; 10 min; inhibition, % at 10 µM; 1.5% of 200,000 active; AID 1006, 2008;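 active = inhibition above about 50% when tested at 10 µM, limit read from the data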
* hit, by the source's call. An excerpt weighted towards active compounds, which were near 2.2% of everything screened.

What do the screens show for `Cc1cc(NC(=O)c2ccccc2-c2ccccc2C(=O)O)no1`?
PPC-1+TRAIL kill: 50*; NF-kB expr up: 1.2; TRAIL sens C8: 8; APP 5'UTR act: 43; FLuc stim CS: 1; FLuc inhib CS: 0

Results for Cc1ccc(/C=N/Nc2cccc(C(=O)O)c2)s1 ?
PPC-1+TRAIL kill: 32; NF-kB expr up: 14*; TRAIL sens C8: 11; APP 5'UTR act: 38; FLuc stim CS: 0.8; FLuc inhib CS: 23

How did O=C(O)c1ccc(N2C(=O)CC(SC(=Nc3ccccc3)Nc3ccccc3)C2=O)cc1 (stereo unspecified) do in these assays?
PPC-1+TRAIL kill: 27; NF-kB expr up: 0.93; TRAIL sens C8: -2; APP 5'UTR act: 0; FLuc stim CS: 1; FLuc inhib CS: -2

Results for CC(C)c1ccc(-c2nnc(N)s2)cc1 ?
PPC-1+TRAIL kill: 58*; NF-kB expr up: 3.8*; TRAIL sens C8: 58*; APP 5'UTR act: 62; FLuc stim CS: 0.2; FLuc inhib CS: 80*

Results for CC(=O)n1cc(N(C(=O)CCl)c2ccccc2)c2ccccc21 ?
PPC-1+TRAIL kill: 18; TRAIL sens C8: 95*

Results for CC(C)C[C@H]1CNC(=S)N1C[C@H]1CCCN1C[C@H](Cc1ccccc1)N1C[C@H](Cc2ccc(O)cc2)N(CC2CCCCC2)C1=S ?
TRAIL sens C8: 68*

How did CC(C)Cc1nc2oc3c(NCCCN4CCOCC4)ncnc3c2c2c1CCC2 do in these assays?
PPC-1+TRAIL kill: 18; NF-kB expr up: 0.65; TRAIL sens C8: 17; APP 5'UTR act: 16; FLuc stim CS: 1.1; FLuc inhib CS: -7

Results for CN1CCN(c2ccc(NC(=O)c3cccs3)cc2)CC1 ?
PPC-1+TRAIL kill: 10; NF-kB expr up: 2; TRAIL sens C8: 17; APP 5'UTR act: 132; FLuc stim CS: 0.7; FLuc inhib CS: 35

How did CCS(=O)(=O)c1ccc(N=Nc2ccc(O)c3ncccc23)c(OC)c1 do in these assays?
PPC-1+TRAIL kill: -11; NF-kB expr up: 0.8; TRAIL sens C8: 70*; APP 5'UTR act: -63; FLuc stim CS: 0.9; FLuc inhib CS: 10

Results for CCOC(=O)c1ccc(N/C=C/C(=O)c2ccccc2)cc1 ?
PPC-1+TRAIL kill: 18; NF-kB expr up: 4.8*; TRAIL sens C8: 30; APP 5'UTR act: 164*; FLuc stim CS: 0.6; FLuc inhib CS: 42

What do the screens show for `O=C(Nc1ccc(-c2ccccc2)cc1)c1ccco1`?
PPC-1+TRAIL kill: 31; NF-kB expr up: 0.98; TRAIL sens C8: -19; APP 5'UTR act: -1; FLuc stim CS: 1.1; FLuc inhib CS: -10

Results for N/C(=N\OC(=O)COc1ccc(Cl)cc1Cl)c1ccccn1 ?
PPC-1+TRAIL kill: 41; NF-kB expr up: 5.2*; TRAIL sens C8: 54*; APP 5'UTR act: 78; FLuc stim CS: 0.5; FLuc inhib CS: 50

What do the screens show for `O=c1c(-c2ccc3c(c2)OCCO3)coc2cc(OC3OC(CO)C(O)C(O)C3O)ccc12` (stereo unspecified)?
PPC-1+TRAIL kill: 14; TRAIL sens C8: 54*; APP 5'UTR act: 159*

How did Cc1ccc(S(=O)(=O)N2CCCCC2)cc1C(=O)Nc1ccc(S(=O)(=O)Nc2ncccn2)cc1 do in these assays?
PPC-1+TRAIL kill: -20; TRAIL sens C8: -1

Results for Cc1ccc2cc(NC(=O)c3ccccc3)ccc2n1 ?
TRAIL sens C8: 58*

What do the screens show for `CCOc1cc(/C=N/Nc2nncc(-c3ccccc3)n2)ccc1O`?
PPC-1+TRAIL kill: -4; NF-kB expr up: 0.61; TRAIL sens C8: -2; APP 5'UTR act: -4; FLuc stim CS: 0.9; FLuc inhib CS: 8

What do the screens show for `COc1ccc(C(=O)Nc2ccc([N+](=O)[O-])cn2)c(OC)c1`?
PPC-1+TRAIL kill: 17; NF-kB expr up: 4.4*; TRAIL sens C8: 53*; APP 5'UTR act: 143*; FLuc stim CS: 0.5; FLuc inhib CS: 45

What do the screens show for `Cc1ccn2c(=O)nc(SCC(=O)c3ccc(Cl)cc3)nc2c1`?
TRAIL sens C8: 11

Results for O=C(N/N=C/c1ccc([N+](=O)[O-])o1)c1cc(-c2ccc(-c3ccccc3)cc2)nc2ccccc12 ?
PPC-1+TRAIL kill: 80*; TRAIL sens C8: 87*; APP 5'UTR act: -90; FLuc stim CS: 0.1; FLuc inhib CS: 93*

What do the screens show for `Cc1ccc(C)c(C2C(=O)c3ccccc3C2=O)c1`?
TRAIL sens C8: -7

Results for Cc1c(P(=S)(c2ccccc2)c2ccccc2)[n+]2ccccc2n1C/C=C/c1ccccc1 ?
TRAIL sens C8: 78*

What do the screens show for `Cc1nnc(N2CCOCC2)c2nn(-c3ccccc3)c(C)c12`?
PPC-1+TRAIL kill: 8; NF-kB expr up: 1.1; TRAIL sens C8: -11; APP 5'UTR act: -17; FLuc stim CS: 1; FLuc inhib CS: -4

How did CCOC(=O)c1c(NC(=O)CSc2nnc(C)s2)sc2c1CCC(C)C2 (stereo unspecified) do in these assays?
PPC-1+TRAIL kill: -1; NF-kB expr up: 1.1; TRAIL sens C8: 7; APP 5'UTR act: -14; FLuc stim CS: 1.1; FLuc inhib CS: -8

What do the screens show for `CCCCCc1nnc(NC(=O)C2=COCCO2)s1`?
TRAIL sens C8: 17

What do the screens show for `Cc1ccc(N=Cc2c(C)[nH]n(-c3nc4ccccc4[nH]3)c2=O)cc1`?
PPC-1+TRAIL kill: 79*; NF-kB expr up: 0.86; TRAIL sens C8: 89*; APP 5'UTR act: 23; FLuc stim CS: 0.2; FLuc inhib CS: 79*

What do the screens show for `Cc1ccc(C(=O)COC(=O)c2ccc3c(c2)C(=O)N(c2cccc4ncccc24)C3=O)cc1`?
PPC-1+TRAIL kill: 27; NF-kB expr up: 1.3; TRAIL sens C8: 51*; APP 5'UTR act: 5; FLuc stim CS: 1; FLuc inhib CS: 4

How did Cc1ccc(NC(=O)COCC(=O)Nc2ccc(F)cc2)cc1 do in these assays?
TRAIL sens C8: -5

Results for O=C(Cc1ccccc1)Nc1cccc([N+](=O)[O-])c1 ?
PPC-1+TRAIL kill: 8; NF-kB expr up: 1.2; TRAIL sens C8: -2; APP 5'UTR act: 0; FLuc stim CS: 1; FLuc inhib CS: -1

Results for CCCCCCc1cc2cc(C(=O)NCc3ccccc3)c(=N)oc2cc1O ?
PPC-1+TRAIL kill: 14; NF-kB expr up: 1.1; TRAIL sens C8: 4; APP 5'UTR act: 1; FLuc stim CS: 1.1; FLuc inhib CS: -9

What do the screens show for `O=C(COC(=O)c1cccs1)c1ccccc1`?
PPC-1+TRAIL kill: -6; NF-kB expr up: 4.6*; TRAIL sens C8: -3; APP 5'UTR act: 55; FLuc stim CS: 0.3; FLuc inhib CS: 66*
